Data taken from ChEMBL document CHEMBL1149831, “Synthesis of 2-aryl-4-(benzimidazol-2-yl)-1,2-dihydro[1,2,4]triazino-[4,5-a]benzimidazol-1-one derivatives with preferential cytotoxicity against carcinoma cell lines” (Eur J Med Chem, 2008).

Columns and labels:
Type in all cases: functional, cell-based
[1] = system: K562; test: Cytotoxicity against human K562-Tax cells after 72 hrs by MTT assay; settings: K562, 72 h
How it was run: (§1)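 Cells grown in DMEM/RPMI 1640 with 5 g/L glucose, 2 mM glutamine, penicillin/streptomycin, 10% fetal calf serum and NaHCO3. Seeded in 96-well plates and left 24 h at 37 °C, 5% CO2 before compound addition. Exposure then ran 72 h, each concentration in duplicate. MTT added for 1-4 h and formazan dissolved overnight in 10% aq. SDS (pH 5.5). OD read at 540 nm, with IC50 taken from dose-response curves.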

[2] = system: HT-29; test: Cytotoxicity against human HT29 cells after 72 hrs by MTT assay; settings: HT-29, 72 h; how it was run: as §1
[3] = system: K562; test: Cytotoxicity against human K562 cells after 72 hrs by MTT assay; settings: K562, 72 h; how it was run: as §1
[4] = system: A549; test: Cytotoxicity against human A549 cells after 72 hrs by MTT assay; settings: A549, 72 h; how it was run: as §1
[5] = system: MCF7; test: Cytotoxicity against human MCF7 cells after 72 hrs by MTT assay; settings: MCF7, 72 h; how it was run: as §1
[6] = system: HCT-116; test: Cytotoxicity against human HCT116 cells expressing mutant p53 after 72 hrs by MTT assay; settings: HCT-116, 72 h; how it was run: as §1
[7] = system: CCRF-CEM; test: Cytotoxicity against human CEM-DNR bulk cells after 72 hrs by MTT assay; how it was run: as §1
[8] = system: CCRF-CEM; test: Cytotoxicity against human CEM cells after 72 hrs by MTT assay; how it was run: as §1
[9] = system: PC-3; test: Cytotoxicity against human PC3 cells after 72 hrs by MTT assay; settings: PC-3, 72 h; how it was run: as §1
[10] = system: HCT-116; test: Cytotoxicity against human HCT116 cells expressing wild type p53 after 72 hrs by MTT assay; settings: HCT-116, 72 h; how it was run: as §1
[11] = system: U-118-MG; test: Cytotoxicity against human U118Mg cells after 72 hrs by MTT assay; how it was run: as §1

| Compound | IC50 [1] [µM] | IC50 [2] [µM] | IC50 [3] [µM] | IC50 [4] [µM] | IC50 [5] [µM] | IC50 [6] [µM] | IC50 [7] [µM] | IC50 [8] [µM] | IC50 [9] [µM] | IC50 [10] [µM] | IC50 [11] [µM] |
| --- | --- | --- | --- | --- | --- | --- | --- | --- | --- | --- | --- |
| Clc1ccc(NN=C(c2nc3ccccc3[nH]2)c2nc3ccccc3[nH]2)cc1 | 159 | 114 | 200 | 2.8 | 140 | 16.8 | 112 | 42.5 | 250 | 201 | 250 |
| CCOC(=O)n1c(-c2nn(-c3ccc([N+](=O)[O-])cc3)c(=O)n3c2nc2ccccc23)nc2ccccc21 | 196 | 21.9 | 166 | 4.4 | 144 | 5.4 | 224 | 155 | 125 | 70.7 | 6.2 |
| CCOC(=O)n1c(-c2nn(-c3ccc(OC)cc3)c(=O)n3c2nc2ccccc23)nc2ccccc21 | 7.8 | 38.7 | 14 | 44.4 | 51.6 | 46.3 | 111 | 31.8 | 145 | 42.8 | 54.3 |
| CCOC(=O)n1c(-c2nn(-c3ccc(Cl)cc3)c(=O)n3c2nc2ccccc23)nc2ccccc21 | 7.9 | 29.7 | 14.1 | 4 | 21.3 | 6.4 | 111 | 31.8 | 150 | 7.7 | 12.4 |
| COc1ccc(NN=C(c2nc3ccccc3[nH]2)c2nc3ccccc3[nH]2)cc1 | 235 | 114 | 116 | 0.5 | 215 | 66.5 | 96.7 | 10.9 | 250 | 35.7 | 250 |
| CCOC(=O)n1c(-c2nn(-c3ccccc3)c(=O)n3c2nc2ccccc23)nc2ccccc21 | 42.2 | 15.2 | 69.4 | 18 | 35.1 | 10.8 | 18.4 | 58.6 | 37.5 | 11.4 | 17.7 |
| COc1ccc(-n2nc(-c3nc4ccccc4[nH]3)c3nc4ccccc4n3c2=O)cc1 | 7.5 | 6 | 8.7 | 8.7 | 10.7 | 3.6 | 35.4 | 3.5 | 24.6 | 6.9 | 10 |
| O=c1n(-c2ccc(Cl)cc2)nc(-c2nc3ccccc3[nH]2)c2nc3ccccc3n12 | 167 | 88.6 | 134 | 1.2 | 140 | 2.3 | 51.2 | 83.6 | 242 | 73.9 | 247 |
| O=[N+]([O-])c1ccc(NN=C(c2nc3ccccc3[nH]2)c2nc3ccccc3[nH]2)cc1 | 101 | 17.7 | 190 | 0.7 | 94.8 | 4.7 | 140 | 58.4 | 218 | 11.7 | 250 |
| O=c1n(-c2ccccc2)nc(-c2nc3ccccc3[nH]2)c2nc3ccccc3n12 | 42.7 | 8 | 23.5 | 11.5 | 74.8 | 8.6 | 45.6 | 12.2 | 13.6 | 38.1 | 12 |
| CCOC(=O)n1c(-c2nn(-c3ccc(C)cc3)c(=O)n3c2nc2ccccc23)nc2ccccc21 | 53.7 | 96.2 | 140 | 71 | 134 | 44.4 | 29.6 | 25.5 | 165 | 46.3 | 147 |
| Cc1ccc(-n2nc(-c3nc4ccccc4[nH]3)c3nc4ccccc4n3c2=O)cc1 | 20.9 | 15.2 | 18.3 | 14.7 | 34.1 | 7.6 | 61.2 | 18.5 | 40.8 | 7.8 | 17.9 |
| O=c1n(-c2ccc([N+](=O)[O-])cc2)nc(-c2nc3ccccc3[nH]2)c2nc3ccccc3n12 | 250 | 248 | 210 | 2.2 | 250 | 250 | 190 | 103 | 250 | 250 | 250 |
| Cc1ccc(NN=C(c2nc3ccccc3[nH]2)c2nc3ccccc3[nH]2)cc1 | 239 | 95.9 | 160 | 0.6 | 95.8 | 10.5 | 87.6 | 26.5 | 250 | 195 | 250 |
| c1ccc(NN=C(c2nc3ccccc3[nH]2)c2nc3ccccc3[nH]2)cc1 | 144 | 81.9 | 114 | 3.8 | 83.2 | 17.6 | 27.9 | 13 | 248 | 162 | 160 |
